Most compounds without a hit are left out; they make up all but 3.7% or so of the library.
rCAG binder – r(CAG) repeat RNA binding; TO-PRO-1 dye displacement fluorescence; inhibition, % at 3 µM; 370,000 tested, 1.3% active; AID 651821;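 active = inhibition above the plate cutoff, the mean of all test compounds on that plate plus 3 SD, cut at about 35% in these data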;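 note: 0% = DMSO alone and 100% = 100 µM mitoxantrone as full dye displacement; higher means more dye released from RNA so lower well fluorescence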
HCV core dimer – blocks dimerization of HCV core protein; TR-FRET GST/Flag-core106 dimerization, 1536-well; inhibition, % at 5 µM; 300,000 tested, 0.33% active; AID 1899;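 active = inhibition above the mean of all tested compounds plus 3 SD, set per screening campaign, cut at about 45% in these data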
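Assay system: GST-tagged and Flag-tagged HCV core protein residues 1-106 / Times: compound-protein-antibody incubation 4 h at 22.5 °C / Signal: time-resolved FRET, ex 340 nm, em 617 and 671 nm / Evaluation: % inhibition based on acceptor/donor emission ratio / Benchmarks: wells lacking GST-core106 and wells with excess unlabelled core106 / Repeats: singlicate, one well per compound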
TAAR1 ag – human TAAR1 agonism; CHO RD-HGA16 TAAR1, Fluo-8 calcium fluorescence; vehicle wells 0%, saturating PEA agonist 100%; activation, % at 3 µM; 360,000 tested, 0.99% active; AID 624467;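 active = activation above the mean activation of all test compounds in the run plus 3 SD, cut at about 38% in these data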
Target sequence (Q96RJ0 whole entry, looked up): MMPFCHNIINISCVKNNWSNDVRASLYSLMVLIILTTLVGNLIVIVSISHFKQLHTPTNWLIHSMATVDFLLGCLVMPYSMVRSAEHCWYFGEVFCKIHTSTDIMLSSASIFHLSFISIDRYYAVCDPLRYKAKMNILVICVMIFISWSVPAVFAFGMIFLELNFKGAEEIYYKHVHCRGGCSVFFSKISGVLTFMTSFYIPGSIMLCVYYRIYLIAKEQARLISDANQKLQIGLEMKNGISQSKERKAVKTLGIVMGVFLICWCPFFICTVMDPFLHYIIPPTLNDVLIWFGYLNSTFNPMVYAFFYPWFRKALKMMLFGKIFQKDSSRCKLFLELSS
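Assay system – CHO-derived RD-HGA16 cells with stable Gα16 and human TAAR1 · Compound dosing – one-point dosing at 3 µM (nominal) · Incubation – 17-24 h seeding, 75 min 37 °C dye, 30 min RT · Measured by – kinetic Fluo-8 calcium fluorescence · Control set – DMSO vehicle as 0%, PEA at EC100 as 100% · Repeats – single well for each compound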
TAAR1 antagonist – human TAAR1 antagonism. Q96RJ0. CHO RD-HGA16 TAAR1, Fluo-8 calcium fluorescence, antagonist. inhibition, % at 3 µM. 360,000 tested, 1.5% active. AID 624466;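 active = inhibition above a per-plate cutoff, the mean inhibition of test compounds on that plate plus 3 SD, cut at about 49% in these data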;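 note: 0% = DMSO plus EC80 beta-PEA response and 100% = DMSO alone without agonist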
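Test system – hTAAR1-expressing CHO RD-HGA16 cells, Gα16-coupled · Reagent – β-PEA at EC80 concentration, post-compound challenge · Compound dosing – 3 µM, single point · Timing – 140 s kinetic read after compound, 140 s after agonist · Detection – Fluo-8 intracellular calcium dye fluorescence, real-time kinetic reads · Control set – DMSO and EC80 PEA controls · Repeats – n of 1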
NS3 helicase inh – inhibitors of Hepatitis C virus NS3 helicase. NS3 helicase DNA unwinding, Cy5 molecular beacon fluorescence. inhibition, % at 10.9 µM. 290,000 tested, 0.56% active. AID 1800;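 active = inhibition above the mean of all tested compounds plus 3 SD, set per campaign, cut at about 35% in these data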;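 note: 0% = DMSO wells and 100% = thioflavine S control wells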
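Material: hepatitis C virus NS3 helicase domain fragment enzyme; measured by: Cy5 fluorescence, 0 and 60 min reads; control set: DMSO and thioflavine S; incubation: 60 min unwinding reaction at 25 °C after ATP addition; read-out basis: % inhibition from 60/0 min fluorescence ratio, DMSO 0%, thioflavine S 100%; repeats: singlicate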
Numbers without * were called inactive; . = not tested or not shown.

SMILES | rCAG binder | HCV core dimer | TAAR1 ag | TAAR1 antagonist | NS3 helicase inh
O=C1N/C(=N\S(=O)(=O)Cc2ccccc2)S/C1=C/c1cc([N+](=O)[O-])ccc1O | 71* | 7 | 57* | 72* | 17
Cc1c(NC(=O)Nc2ccc(Cl)c(Cl)c2)sc(=S)n1C | 13 | 10 | 41* | 6 | -10
COc1ccc(CN(C)C(=O)C(CCSC)NS(=O)(=O)c2ccc3c(c2)OCCO3)c(OC)c1OC (stereo not drawn) | -1 | . | 12 | 56* | .
Cc1c(C(=O)OCc2ccccc2)[nH]c2c1C(=O)CC(c1ccco1)C2 (stereo not drawn) | . | 51* | . | . | 14
COc1ccc2c(COC(=O)c3cccc(S(=O)(=O)NCC(C)C)c3)cc(=O)oc2c1 | 7 | 25 | 10 | 65* | -15
CCN(CC)c1ccc(C(=C2C=CC(=[N+](CC)CC)C=C2)c2ccccc2)cc1 | 12 | . | 29 | 105* | .
CCn1c(=O)n(CC(=O)N2CCN(c3ccc(F)cc3)CC2)c(=O)c2ccccc21 | 1 | . | . | . | .
Cc1c(NC(=O)C2CCCN(S(=O)(=O)c3ccc(F)cc3)C2)c(=O)n(-c2ccccc2)n1C (stereo not drawn) | 2 | . | . | . | .
O=[N+]([O-])c1cc2c(c(CSc3nnc(Nc4ccccc4)s3)c1)OCOC2 | 4 | 16 | 4 | 53* | -5
O=C(N/N=C/c1ccc(F)cc1)c1cccc(NC(=O)c2ccccc2Cl)c1 | 4 | -15 | 22 | 54* | 2
CCOc1ccc2nc(N(CCCN(C)C)C(=O)c3ccc(S(=O)(=O)N4CCc5ccccc5C4)cc3)sc2c1 | 4 | -20 | 43* | 38 | -31
COc1ccc(-c2nnc(SCC(=O)Nc3ccc4cn[nH]c4c3)n2Cc2ccco2)cc1 | 6 | . | . | . | .
CS(=O)(=O)Nc1cccc(NC(=O)c2cccc3c(-c4cccc(C(N)=O)c4)coc23)c1 | 11 | . | 8 | 66* | .
O=C(CSc1nc2ccccc2nc1N1CCCC1)N1CCN(c2cccc(C(F)(F)F)c2)CC1 | 6 | . | . | . | .
Cc1cc(C)nc(NS(=O)(=O)c2ccc(NC(=O)c3nn(-c4ccccc4)ccc3=O)cc2)n1 | -1 | 0 | 1 | -12 | 8
CCOC(=O)[C@]12CCCC=C1N(CCc1ccc(Cl)cc1)C(=O)[C@@H]2CC(=O)NCCC(C)C | 2 | . | . | . | .
Cc1nn(-c2ccccc2)c2sc(C(=O)NCc3ccc4c(c3)OCO4)cc12 | 9 | . | . | . | .
O=C(Nc1nnc(-c2ccccc2)o1)c1nc2ccccc2s1 | 18 | 13 | 154* | 42 | .
CCc1cc(=O)oc2c(CN3CCCC3)c(O)c(Cl)cc12 | 3 | -2 | 12 | 10 | 14
COc1ccc(OC)c(-c2cc(C(=O)O)c3cc4ccccc4cc3n2)c1 | -1 | . | 1 | -5 | .
CCOCCc1nnc(NC(=O)CCc2ccccc2)s1 | 3 | 1 | 3 | -5 | -2
CC(=O)c1cccc(NC(=O)Nc2cc3sccc3n2C)c1 | . | 51* | . | . | -6
CC1CCCN(C(=O)c2cccc(S(=O)(=O)NCc3ccccc3)c2)C1 (stereo not drawn) | 2 | . | 5 | -17 | .
COC1=C[C@H](C(=O)NC2CCN(Cc3ccccc3)CC2)C(C)C(c2ccccc2)CC1=O (stereo partly drawn) | 6 | . | . | . | .
COc1cc(C(=O)Nc2nccs2)c(Br)c(OC)c1OC | 3 | 15 | 16 | 51* | 1
SMILES | rCAG binder | HCV core dimer | TAAR1 ag | TAAR1 antagonist | NS3 helicase inh
O=C(NCc1ccncc1)C(=O)Nc1nc(C23CC4CC(CC(C4)C2)C3)cs1 | 2 | 2 | 12 | 50* | 4
COc1ccc2nc(N3CCCCC3)c(/C=C3\SC(=S)NC3=O)cc2c1 | 8 | 11 | 6 | 46 | 1
Oc1nc(Nc2cccc(Cl)c2)sc1/C=C1\C=Nc2ccccc21 | 55* | -1 | -2 | 54* | 6
Cc1ccc(Cc2c(-c3cccc(Cl)c3)nc3ccc(Br)cn23)cc1 | 44* | . | -1 | 7 | .
COc1ccc([C@H]2CC(=O)C=C(c3cccc4c3sc3ccccc34)C2)cc1OC | 5 | . | 4 | 3 | .
O=C1N2Cc3ccccc3C2CS(=O)(=O)N1CCc1ccccc1 (stereo not drawn) | -1 | . | . | . | .
C=CCn1c(COc2ccccc2)nnc1SCC(=O)Nc1ccc(Oc2ccccc2)cc1 | 5 | . | . | . | .
COc1ccc(S(=O)(=O)Nc2ccccc2C(=O)NCc2ccco2)cc1Br | 43* | 32 | 2 | 17 | -7
O=C(N[C@H](C(=O)N1CCC[C@H]1C(=O)NC1CCCC1)c1ccccc1)C1CC1 | 2 | . | 1 | -4 | .
CCCCNc1c(-c2ccc(OC)c(Sc3ccc(OC)cc3)c2)nc2ccccn12 | . | 3 | . | . | .
CCOC(=O)C(C)Sc1nc(-c2cccs2)ccc1C#N (stereo not drawn) | 6 | 4 | 6 | 14 | -10
O=C(CCc1ccccc1)N[C@H]1[C@H](OC(=O)c2cccnc2)CCC[C@@]12C(=O)N(Cc1ccccc1)c1ccccc12 | 6 | . | . | . | .
COc1cccc(C(=O)CC(=O)C(=O)Nc2cc(OC)ccc2OC)c1 | 13 | 1 | 4 | -4 | 30
O=C(NCc1ccc(C(=O)N2CCCN(Cc3ccccc3)CC2)cc1)c1cccc(Br)c1 | 3 | . | . | . | .
CC(C)(C)OC(=O)NCCCCCNC(=O)c1[nH]cnc1C(=O)N[C@@H](Cc1ccccc1)C(=O)OCc1ccccc1 | 1 | 7 | 13 | 54* | -28
O=C(N/N=C/c1cccnc1)c1cccc(NC(=O)c2cccc(Br)c2)c1 | 2 | -7 | 15 | 51* | -7
Cc1ccccc1N=Nc1c(C)[nH]n(-c2ccccc2)c1=O | . | . | . | . | -5
COc1ccnc(Oc2cccc(C(F)(F)F)c2)c1C(=O)N/C=N/OCc1ccccc1F | -6 | -2 | 19 | 54* | -4
CCCCNC(=O)CSc1nnc(-c2ccc(S(=O)(=O)N3CCCC3)cc2)n1C | -3 | 0 | -3 | 19 | 5
COC(=O)[C@@H]1[C@@H](C#N)C2(c3ccccc3-c3ccccc32)N(c2ccc(Cl)cc2)N1C#N | 7 | 30 | 3 | 50* | 3
Cc1ccc(S(=O)(=O)N2[C@@H](c3ccccc3F)C(C(=O)O)=CC[C@H]2c2ccc(Cl)c(Cl)c2)cc1 | 74* | 34 | 0 | 19 | .

Compound activity as filed in PubChem.
